“Also recorded” adds a separate entry of the source.
Experiments:
MIA PaCa-2 cells = assay: MTT cytotoxicity assay, MIA PaCa-2; format: cell-based, human; conditions: for effect of NAC on proliferation inhibitory effect: NAC 5 mM, MTT assay, 72 h; for IC50: Homo sapiens, MIA PaCa-2, 72 h, read-out: IC50 (μM) MIA PaCa-2, MTT assay, 72 h treatment, mean ± SD from three independent experiments
MIA PaCa-2 xenograft [1] = assay: MIA PaCa-2 xenograft tumor growth in NOD/SCID mice; format: in vivo
[2] = tolerability in MIA PaCa-2 engrafted NOD/SCID mice; format: in vivo
[3] = tested on: ROS accumulation in MIA PaCa-2 cells; assay: ROS detection assay; format: cell-based, human; conditions: for ROS accumulation / ROS induction after NAC pretreatment: MIA PaCa-2; for ROS accumulation: compounds at 10, 3.3 or 1.1 μM; for ROS induction after NAC pretreatment: NAC 5 mM for 30 min; for ROS induction and cytotoxicity compared with QD325: triphenylphosphonium derivatives
Outline: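 MIA PaCa-2 cells were trypsinised (0.05% trypsin-EDTA), loaded with 20 μM H2DCFDA for 30 min at 37 °C, washed, then seeded at 20,000 cells/well. After 30 min they were given test compound, with DMSO for basal signal and unstained cells plus 10 μM compound for autofluorescence. For NAC runs, cells were pretreated with 5 mM NAC for 30 min, with H2O2 as a control. Fluorescence was read at 493/523 nm over time, in duplicates; three independent experiments.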

[4] = tested on: nascent RNA synthesis in MIA PaCa-2 cells; assay: Bru-seq analysis for nascent RNA synthesis; format: cell-based, human; conditions: for apoptosis signaling by IPA analysis: 4 h, QD232 3 times IC50, QD325 5 times IC50; for nascent mitochondrial RNA synthesis: MIA PaCa-2, 4-hour treatment, QD232 at 6.9 μM, QD325 at 5.0 μM; for synthesis of NQO1 and HMOX1 RNAs / transcription of DDIT3 and HSPA5: MIA PaCa-2, 4 h; for synthesis of NQO1 and HMOX1 RNAs: QD232 at 1, 2 or 3 times IC50, QD325 at 1, 2 or 5 times IC50; for transcription of DDIT3 and HSPA5: dose-dependent
BxPC-3 cells = assay: MTT cytotoxicity assay, BxPC-3; format: cell-based; conditions: Homo sapiens, BXPC-3, 72 h, read-out: IC50 (μM) BxPC-3, MTT assay, 72 h treatment; mean ± SD from three independent experiments
MIA PaCa-2 xenograft [5] = conditions: 20 mg/kg, 31-day study, similar MIA PaCa-2 xenograft model; cited from earlier work
pancreatic cancer = conditions: metastatic pancreatic cancer patients; cited from earlier work

## O=C1C(Nc2ccc(-c3ccccc3)cc2)=CC(=O)c2ncncc21 [QD325, 6-([1,1’-Biphenyl]-4-ylamino)quinazoline-5,8-dione]
MIA PaCa-2 cells
  effect of NAC on proliferation inhibitory effect: attenuated
MIA PaCa-2 xenograft [1]; QD325 5 mg/kg five times a week until day 44, immunohistochemistry
  Ki67 staining (proliferation marker) in tumor tissues: decreased
MIA PaCa-2 xenograft [1]; QD325 5 mg/kg five times a week, 48 days
  inhibition of tumor growth, experiment of Figure 6E: 83%
MIA PaCa-2 xenograft [1]; QD325 5 mg/kg five times a week, day 44
  inhibition of tumor growth, experiment of Figure 5A: 76%
MIA PaCa-2 xenograft [1]; QD325-treated vs vehicle-treated tumors
  NQO1, HO-1, CHOP and GRP78 protein levels in tumor lysates: significantly upregulated
[2]; 5 mg/kg five times a week until day 44
  histopathology of H&E stained organ sections: did not reveal any major histopathological changes
[2]; dose increased from 5 to 20 mg/kg, day 44 to day 67, two mice per group
  systemic toxicity at higher doses: without any overt systemic toxicity
[2]; study 1, 5 mg/kg five times a week until day 44
  symptoms of gross toxicity (weakness, weight loss, lethargy): No symptoms of gross toxicity
[3]
  ROS accumulation: time-and dose-dependent accumulation of ROS; also recorded: stronger and more rapid ROS accumulation
  ROS induction after NAC pretreatment: inhibited
[4]
  apoptosis signaling by IPA analysis: significant activation of apoptosis signaling
  nascent mitochondrial RNA synthesis: inhibited
  synthesis of NQO1 and HMOX1 RNAs: upregulated in a dose-dependent manner
  transcription of DDIT3 and HSPA5: significantly increased

## Nc1ccc(C(=O)NCCC[P+](c2ccccc2)(c2ccccc2)c2ccccc2)cc1 [QD339, (3-(4-Aminobenzamido)propyl)triphenylphosphonium bromide]
MIA PaCa-2 cells
  IC50: > 30 µM
BxPC-3 cells
  IC50: > 30 µM

## Nc1cccc(C(=O)NCCC[P+](c2ccccc2)(c2ccccc2)c2ccccc2)c1 [QD358, (3-(3-Aminobenzamido)propyl)triphenylphosphonium bromide]
MIA PaCa-2 cells
  IC50: > 30 µM
BxPC-3 cells
  IC50: > 30 µM

## CC(=O)c1cccc(NC2=CC(=O)c3ncncc3C2=O)c1 [QD232, reference compound]
MIA PaCa-2 cells
  effect of NAC on proliferation inhibitory effect: attenuated
[3]
  ROS accumulation: time-and dose-dependent accumulation of ROS
  ROS induction after NAC pretreatment: inhibited
[4]
  apoptosis signaling by IPA analysis: significant activation of apoptosis signaling
  nascent mitochondrial RNA synthesis: inhibited
  synthesis of NQO1 and HMOX1 RNAs: upregulated in a dose-dependent manner
  transcription of DDIT3 and HSPA5: significantly increased
MIA PaCa-2 xenograft [5]
  suppression of tumor growth: 65%

## FOLFIRINOX
Pancreatic cancer
  median overall survival: 11.1 months

## Nc1ccn([C@@H]2O[C@H](CO)[C@@H](O)C2(F)F)c(=O)n1 [Gemcitabine]
Pancreatic cancer
  median overall survival: 6.8 months

## O=C(NCCC[P+](c1ccccc1)(c1ccccc1)c1ccccc1)c1ccc(NC2=CC(=O)c3ncncc3C2=O)cc1.[Br-] [QD340, (3-(4-((5,8-Dioxo-5,8-dihydroquinazolin-6-yl)amino)benzamido)propyl) triphenylphosphonium bromide]
[3]
  ROS induction and cytotoxicity compared with QD325: did not show better ROS induction and cytotoxicity than QD325

## O=C(NCCC[P+](c1ccccc1)(c1ccccc1)c1ccccc1)c1cccc(NC2=CC(=O)c3ncncc3C2=O)c1.[Br-] [QD359, (3-(3-((5,8-Dioxo-5,8-dihydroquinazolin-6-yl)amino)benzamido)propyl) triphenylphosphonium bromide]
[3]
  ROS induction and cytotoxicity compared with QD325: did not show better ROS induction and cytotoxicity than QD325

## COc1cc(NC2=CC(=O)c3ncncc3C2=O)cc(OC)c1OC [QD326, 6-((3,4,5-Trimethoxyphenyl)amino)quinazoline-5,8-dione]
MIA PaCa-2 cells
  effect of NAC on proliferation inhibitory effect: attenuated
[3]
  ROS accumulation: time-and dose-dependent accumulation of ROS; also recorded: stronger and more rapid ROS accumulation
  ROS induction after NAC pretreatment: inhibited
